Experimental data: ChEMBL document CHEMBL4028811, “Discovery of 2-substituted 1H-benzo[d]immidazole-4-carboxamide derivatives as novel poly(ADP-ribose)polymerase-1 inhibitors with in vivo anti-tumor activity” (Eur J Med Chem, 2017)
Each block holds one compound with its values, some of them ahead of it.

Assays:
[1] = target: T1, Poly [ADP-ribose] polymerase 1 (Homo sapiens, UniProt P09874); assay: Inhibition of recombinant human PARP1 expressed in Escherichia coli BL21(DE3) using histone as substrate measured after 1 hr in presence of biotinylated NAD+ by ELISA
[2] = target: T1, Poly [ADP-ribose] polymerase 1; assay: Inhibition of recombinant human PARP1 expressed in Escherichia coli BL21(DE3) using sheared DNA as substrate measured after 1 hr in presence of NAD+
Homo sapiens = species on record: Homo sapiens; assay: Selectivity ratio of IC50 for recombinant human PARP2 to IC50 for recombinant human PARP1
Method in brief: (§1)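 Human recombinant PARP2 (and PARP1) expressed and purified, inhibition measured by ELISA, with AZD2281 as positive control. IC50 from concentration–response fitting.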

[3] = target: Poly [ADP-ribose] polymerase 2 (Homo sapiens, UniProt Q9UGN5); assay: Inhibition of recombinant human PARP2 expressed in Escherichia coli BL21(DE3) using histone as substrate measured after 1 hr in presence of biotinylated NAD+ by ELISA; method in brief: as §1
[4] = target: T1, Poly [ADP-ribose] polymerase 1; assay: Inhibition of PARP1 in human MX1 cells assessed as potentiation of temozolomide-induced cytotoxicity at 10 uM after 72 hrs by MTT assay relative to temozolomide alone; type: cell-based
Method in brief: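 MX-1 cells seeded at 2000/well and exposed for 72 h to TMZ (0–0.5 mmol/L) with or without PARP inhibitor fixed at 10 μmol/L. Survival read by MTT. PF50 = IC50 of TMZ alone / IC50 of TMZ + inhibitor.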

MX1 [5] = assay: Anti-tumor activity against human MX1 cells xenografted in BALB/c mouse assessed as tumor growth inhibition at 25 mg/kg, po administered once daily via gavage for 5 days measured after 11 days in presence of temozolomide relative to temozolomide; type: functional
Method in brief: (§2)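 Female athymic BALB/c nude mice, 8–10 weeks old, implanted s.c. with 1×10^6 MX-1 cells in 0.1 mL PBS. Day 6: grouped at 6/group, tumors 100–300 mm³. Oral gavage once daily. TMZ 50 mg/kg/day for 5 days; single-agent test compound 50 mg/kg/day for 10 days; combinations both orally for 5 days. Body weight and tumor volume measured twice weekly; euthanized day 11.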

MX1 [6] = assay: Anti-tumor activity against human MX1 cells xenografted in BALB/c mouse assessed as tumor growth inhibition at 25 mg/kg, po administered once daily via gavage for 5 days measured after 11 days in presence of temozolomide relative to control; type: functional; method in brief: as §2
MX1 [7] = assay: Anti-tumor activity against human MX1 cells xenografted in BALB/c mouse assessed as tumor weight at 50 mg/kg, po administered once daily via gavage for 5 days measured after 11 days in presence of temozolomide (reference value: 4.09 +/- 0.64 g); type: functional; method in brief: as §2
MX1 [8] = assay: Anti-tumor activity against human MX1 cells xenografted in BALB/c mouse assessed as tumor growth inhibition at 50 mg/kg, po administered once daily via gavage for 5 days measured after 11 days in presence of temozolomide relative to temozolomide; type: functional; method in brief: as §2
MX1 [9] = assay: Anti-tumor activity against human MX1 cells xenografted in BALB/c mouse assessed as tumor weight at 25 mg/kg, po administered once daily via gavage for 5 days measured after 11 days in presence of temozolomide (reference value: 4.09 +/- 0.64 g); type: functional; method in brief: as §2
Mus musculus [10] = assay: Toxicity in BALB/c mouse assessed as change in body weight at 50 mg/kg, po administered once daily via gavage for 5 days in presence of temozolomide measured twice every week up to 11 days (reference value: 5.32 g); type: organism-based; conditions: in vivo; method in brief: as §2
Mus musculus [11] = assay: Toxicity in BALB/c mouse assessed as change in body weight at 25 mg/kg, po administered once daily via gavage for 5 days in presence of temozolomide measured twice every week up to 11 days (reference value: 5.32 g); type: organism-based; conditions: in vivo; method in brief: as §2
MX1 [12] = assay: Anti-tumor activity against human MX1 cells xenografted in BALB/c mouse assessed as tumor weight at 50 mg/kg, po administered once daily via gavage for 10 days measured after 11 days (reference value: 4.09 +/- 0.64 g); type: functional; method in brief: as §2
Mus musculus [13] = assay: Toxicity in BALB/c mouse assessed as change in body weight at 50 mg/kg, po administered once daily via gavage for 10 days measured twice every week up to 11 days (reference value: 5.32 g); type: organism-based; conditions: in vivo; method in brief: as §2
MX1 [14] = assay: Anti-tumor activity against human MX1 cells xenografted in BALB/c mouse assessed as tumor growth inhibition at 50 mg/kg, po administered once daily via gavage for 5 days measured after 11 days in presence of temozolomide relative to control; type: functional; method in brief: as §2
MX1 [15] = assay: Anti-tumor activity against human MX1 cells xenografted in BALB/c mouse assessed as tumor growth inhibition at 50 mg/kg, po administered once daily via gavage for 10 days measured after 11 days relative to control; type: functional; method in brief: as §2
[16] = Mus musculus, MX1, po, read-out: TGI

T1 sequence (P09874 whole entry): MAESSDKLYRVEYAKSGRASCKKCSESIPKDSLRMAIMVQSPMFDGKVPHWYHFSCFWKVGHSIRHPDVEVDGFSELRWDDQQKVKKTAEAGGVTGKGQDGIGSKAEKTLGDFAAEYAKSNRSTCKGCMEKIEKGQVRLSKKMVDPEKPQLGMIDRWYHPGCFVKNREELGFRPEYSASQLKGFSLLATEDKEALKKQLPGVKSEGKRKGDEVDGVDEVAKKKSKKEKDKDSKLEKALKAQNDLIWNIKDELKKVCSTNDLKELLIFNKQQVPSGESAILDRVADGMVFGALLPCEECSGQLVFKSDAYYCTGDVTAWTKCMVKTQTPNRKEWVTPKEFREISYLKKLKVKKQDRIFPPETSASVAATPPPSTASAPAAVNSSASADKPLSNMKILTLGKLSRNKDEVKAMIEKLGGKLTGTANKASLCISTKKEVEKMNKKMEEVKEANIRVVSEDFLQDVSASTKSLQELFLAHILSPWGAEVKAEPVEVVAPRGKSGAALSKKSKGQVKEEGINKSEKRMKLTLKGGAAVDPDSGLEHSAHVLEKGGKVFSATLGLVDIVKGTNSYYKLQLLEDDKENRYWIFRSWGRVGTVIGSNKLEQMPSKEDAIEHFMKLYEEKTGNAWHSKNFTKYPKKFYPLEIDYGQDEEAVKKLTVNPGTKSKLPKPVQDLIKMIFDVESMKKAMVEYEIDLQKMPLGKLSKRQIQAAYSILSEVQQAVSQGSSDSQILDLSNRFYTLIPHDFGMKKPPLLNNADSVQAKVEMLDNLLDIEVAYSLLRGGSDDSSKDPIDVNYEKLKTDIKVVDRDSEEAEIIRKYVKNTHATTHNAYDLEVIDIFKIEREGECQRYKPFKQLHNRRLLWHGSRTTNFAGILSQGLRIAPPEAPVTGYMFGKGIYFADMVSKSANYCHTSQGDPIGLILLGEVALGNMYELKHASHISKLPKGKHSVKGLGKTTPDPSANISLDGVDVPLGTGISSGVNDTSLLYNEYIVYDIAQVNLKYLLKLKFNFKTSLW
Sequence of Poly [ADP-ribose] polymerase 2 (Q9UGN5 whole entry): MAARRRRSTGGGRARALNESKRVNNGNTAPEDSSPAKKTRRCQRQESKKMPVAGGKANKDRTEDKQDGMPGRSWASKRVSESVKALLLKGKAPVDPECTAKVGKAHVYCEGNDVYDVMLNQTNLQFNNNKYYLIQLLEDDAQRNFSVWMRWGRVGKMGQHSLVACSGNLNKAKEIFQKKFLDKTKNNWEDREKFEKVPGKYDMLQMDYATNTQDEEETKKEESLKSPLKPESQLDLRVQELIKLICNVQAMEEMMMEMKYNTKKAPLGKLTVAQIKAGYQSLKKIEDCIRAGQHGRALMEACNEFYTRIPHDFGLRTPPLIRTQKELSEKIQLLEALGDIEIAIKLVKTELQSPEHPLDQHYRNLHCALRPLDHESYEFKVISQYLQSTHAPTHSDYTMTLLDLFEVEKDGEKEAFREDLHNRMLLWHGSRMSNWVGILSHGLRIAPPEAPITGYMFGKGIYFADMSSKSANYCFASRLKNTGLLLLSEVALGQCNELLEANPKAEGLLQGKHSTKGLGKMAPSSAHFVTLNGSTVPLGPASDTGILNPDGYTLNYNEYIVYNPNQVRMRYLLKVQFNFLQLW

SMILES: CC(C)(C)OC(=O)N1CCC(NC2CCN(C(=O)c3nc4c(C(N)=O)cccc4[nH]3)CC2)CC1
IC50 [1]: 250 nM

SMILES: CCC(=O)N1CCN(C(=O)c2nc3c(C(N)=O)cccc3[nH]2)CC1
IC50 [1]: > 100 nM

SMILES: CC(C)(C)OC(=O)N1CCC(N2CCC(NC(=O)c3nc4c(C(N)=O)cccc4[nH]3)CC2)CC1
IC50 [1]: 868 nM

SMILES: CC(C)(C)CN1CCC(NC(=O)c2nc3c(C(N)=O)cc(F)cc3[nH]2)CC1
IC50 [1]: 17 nM
T/C (MX1 [5]): 94%
inhibition in vivo at 25 mg/kg (MX1 [5]; [16]): 6%
T/C (MX1 [6]): 36%
inhibition in vivo at 25 mg/kg (MX1 [6]; [16]): 64%
Activity (MX1 [7]): 0.5 g
T/C (MX1 [8]): 32%
inhibition in vivo at 50 mg/kg (MX1 [8]; [16]): 68%
Ratio IC50 (Homo sapiens): < 10
Activity (MX1 [9]): 1.47 g
Activity (Mus musculus [10]): -0.79 g
Activity (Mus musculus [11]): 0.23 g
Activity (MX1 [12]): 3.73 g
Activity (Mus musculus [13]): 5 g
T/C (MX1 [14]): 12%
inhibition in vivo at 50 mg/kg (MX1 [14]; [16]): 88%
T/C (MX1 [15]): 91%
inhibition in vivo at 50 mg/kg (MX1 [15]; [16]): 9%
IC50 [3]: 74 nM
PF50 [4]: 7.1

SMILES: CC[C@@H]1CN(C(=O)c2nc3c(C(N)=O)cccc3[nH]2)CCN1C(=O)OC(C)(C)C
IC50 [1]: > 100 nM

SMILES: NC(=O)c1cc(F)cc2[nH]c(C(=O)N3CCC(N)CC3)nc12
IC50 [1]: 2.76 nM
Ratio IC50 (Homo sapiens): < 10
IC50 [3]: 24 nM
PF50 [4]: 0.98

SMILES: CC(C)(C)OC(=O)NC1CCN(C(=O)c2nc3c(C(N)=O)cccc3[nH]2)C1 (stereo not drawn)
IC50 [1]: 857 nM

SMILES: NC(=O)c1cccc2[nH]c(C(=O)NC3CN4CCC3CC4)nc12 (stereo not drawn)
IC50 [1]: > 100 nM

SMILES: CC(C)(C)OC(=O)N1CCC(N2CCCC(NC(=O)c3nc4c(C(N)=O)cccc4[nH]3)C2)CC1 (stereo not drawn)
IC50 [2]: 818 nM

SMILES: CC(C)(C)OC(=O)N1CCC(NC(=O)c2nc3c(C(N)=O)cccc3[nH]2)CC1
IC50 [1]: 644 nM

SMILES: NC(=O)c1cccc2[nH]c(C(=O)NC3CCN(C4CCCCC4)CC3)nc12
IC50 [1]: 311 nM

SMILES: CC[C@H]1CN(C(=O)c2nc3c(C(N)=O)cccc3[nH]2)CCN1C(=O)OC(C)(C)C
IC50 [1]: 100 nM

SMILES: NC(=O)c1cccc2[nH]c(C(=O)NC3CCCN(C4CCCCC4)C3)nc12 (stereo not drawn)
IC50 [2]: 382 nM

SMILES: NC(=O)c1cccc2[nH]c(C(=O)N3CCNC(=O)C3)nc12
IC50 [1]: 29 nM

Continued, in another order:

IC50 [2]: 1150 nM
SMILES: CC(C)(C)OC(=O)N1CCCC(NC(=O)c2nc3c(C(N)=O)cccc3[nH]2)C1 (stereo not drawn)

IC50 [1]: 15 nM
SMILES: NC(=O)c1cc(F)cc2[nH]c(C(=O)N3CCNC(=O)C3)nc12

IC50 [1]: 111 nM
SMILES: CC(C)CCN1CCC(NC(=O)c2nc3c(C(N)=O)cccc3[nH]2)CC1

IC50 [1]: 15 nM
Ratio IC50 (Homo sapiens): < 10
IC50 [3]: 48 nM
SMILES: NC(=O)c1cccc2[nH]c(C(=O)N3CCC(N)C3)nc12 (stereo not drawn)
PF50 [4]: 1.98

IC50 [1]: 92 nM
SMILES: CC(C)CN1CCC(NC(=O)c2nc3c(C(N)=O)cccc3[nH]2)CC1

IC50 [1]: 83 nM
SMILES: NC(=O)c1cccc2[nH]c(C(=O)NC3CCN(C(=O)C(F)(F)F)CC3)nc12

IC50 [1]: 88 nM
SMILES: CCC(CC)N1CCN(C(=O)c2nc3c(C(N)=O)cc(F)cc3[nH]2)CC1=O

IC50 [1]: 83 nM
SMILES: CCC(=O)NC1CCN(C(=O)c2nc3c(C(N)=O)cccc3[nH]2)C1 (stereo not drawn)

IC50 [1]: 30 nM
SMILES: CCC(CC)N1CCC(NC(=O)c2nc3c(C(N)=O)cc(F)cc3[nH]2)CC1

IC50 [1]: 12 nM
Ratio IC50 (Homo sapiens): < 10
IC50 [3]: 19 nM
SMILES: NC(=O)c1cc(F)cc2[nH]c(C(=O)N3CCC(N)C3)nc12 (stereo not drawn)
PF50 [4]: 1.07

IC50 [1]: 75 nM
Ratio IC50 (Homo sapiens): < 10
IC50 [3]: 91 nM
SMILES: NC(=O)c1cccc2[nH]c(C(=O)N3CCC(NC4CCCCC4)C3)nc12 (stereo not drawn)
PF50 [4]: 4.17

IC50 [1]: 7.54 nM
Ratio IC50 (Homo sapiens): < 10
IC50 [3]: 34 nM
SMILES: NC(=O)c1cc(F)cc2[nH]c(C(=O)N3CCC(NC4CCCCC4)CC3)nc12
PF50 [4]: 0.71

IC50 [1]: > 100 nM
SMILES: CC(C)(C)OC(=O)NC1CCN(C(=O)c2nc3c(C(N)=O)cc(F)cc3[nH]2)C1 (stereo not drawn)

IC50 [1]: 60 nM
SMILES: NC(=O)c1cccc2[nH]c(C(=O)N3CCC(NC4CCNCC4)C3)nc12 (stereo not drawn)

IC50 [1]: 64 nM
SMILES: CC(C)N1CCC(NC(=O)c2nc3c(C(N)=O)cccc3[nH]2)CC1
